Results taken from ChEMBL document CHEMBL2203111, “An Hsp90 modulator that exhibits a unique mechanistic profile” (Bioorg Med Chem Lett, 2012).
Activity calls are given as the source filed them. The rule behind the calls is not given here. *1 amine or outer side, *2 acyl side, *3 side chain or, on linkers, in order; H or OH if unused. Where a SMILES comes first, the peptide text is derived from it. [ ]: non-standard residue; d: D form. X1 = O=C([C@H](N[*:1])[C@H](OCc1ccccc1)c1ccccc1)[*:2]; NMeV = CN[C@H](C(=O)O)C(C)C

How the values were obtained:
[1] = molecular target: T1, Heat shock protein HSP90 (Homo sapiens) (UniProt P07900+P08238); experiment: Binding affinity to HSP90 in human HCT116 cells assessed as increase in staining intensity in cytosol at 5 uM after 72 hrs by immunofluorescence staining analysis; assay type: cell-based; conditions: HCT-116
Method in brief: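 HCT116 colon cancer cells treated 72 hours (DMSO as vehicle control, 17-AAG as reference Hsp90 inhibitor); Hsp90 visualized by immunofluorescence with a polyclonal anti-Hsp90 antibody, cytosolic staining intensity compared with DMSO-treated cells.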

[2] = Competitive binding affinity to N-middle domain of HSP90 expressed in BL21(DE)3 Escherichia coli cells after 1 hr by immunoblotting analysis in the presence of 2-chlorobenzyl 4-((2R,5S,8S,11S,14R)-11,14-dibenzyl-8-isobutyl-5-isopropyl-13-methyl-3,6,9,12,15-pentaoxo-1,4,7,10,13-pentaazacyclopentadecan-2-yl)butylcarbamate
[3] = Binding affinity to N-middle domain of HSP90 expressed in BL21(DE)3 Escherichia coli cells at 5 uM after 2 hrs by Western blotting method based pull down assay
HCT-116 [4] = experiment: Binding affinity to beta tubulin in human HCT116 cell lysates at 0.6 uM after 1 hr using coomassie blue staining by SDS-PAGE based pull down assay; assay type: cell-free
Method in brief: (§1)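 Biotinylated probe incubated with HCT116 cell lysate; neutravidin-agarose beads added to capture probe with bound proteins, beads washed ten times, proteins eluted in sample buffer and resolved by gel/Western blot. Controls: PEGylated biotin linker alone and DMSO.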

Myosin-9 (Homo sapiens) = Myosin-9 (Homo sapiens) (UniProt P35579); experiment: Binding affinity to myosin-9 in human HCT116 cell lysates at 0.6 uM after 1 hr using coomassie blue staining by SDS-PAGE based pull down assay; conditions: HCT-116; method in brief: as §1
Chain of Myosin-9 (Homo sapiens) (P35579 whole entry): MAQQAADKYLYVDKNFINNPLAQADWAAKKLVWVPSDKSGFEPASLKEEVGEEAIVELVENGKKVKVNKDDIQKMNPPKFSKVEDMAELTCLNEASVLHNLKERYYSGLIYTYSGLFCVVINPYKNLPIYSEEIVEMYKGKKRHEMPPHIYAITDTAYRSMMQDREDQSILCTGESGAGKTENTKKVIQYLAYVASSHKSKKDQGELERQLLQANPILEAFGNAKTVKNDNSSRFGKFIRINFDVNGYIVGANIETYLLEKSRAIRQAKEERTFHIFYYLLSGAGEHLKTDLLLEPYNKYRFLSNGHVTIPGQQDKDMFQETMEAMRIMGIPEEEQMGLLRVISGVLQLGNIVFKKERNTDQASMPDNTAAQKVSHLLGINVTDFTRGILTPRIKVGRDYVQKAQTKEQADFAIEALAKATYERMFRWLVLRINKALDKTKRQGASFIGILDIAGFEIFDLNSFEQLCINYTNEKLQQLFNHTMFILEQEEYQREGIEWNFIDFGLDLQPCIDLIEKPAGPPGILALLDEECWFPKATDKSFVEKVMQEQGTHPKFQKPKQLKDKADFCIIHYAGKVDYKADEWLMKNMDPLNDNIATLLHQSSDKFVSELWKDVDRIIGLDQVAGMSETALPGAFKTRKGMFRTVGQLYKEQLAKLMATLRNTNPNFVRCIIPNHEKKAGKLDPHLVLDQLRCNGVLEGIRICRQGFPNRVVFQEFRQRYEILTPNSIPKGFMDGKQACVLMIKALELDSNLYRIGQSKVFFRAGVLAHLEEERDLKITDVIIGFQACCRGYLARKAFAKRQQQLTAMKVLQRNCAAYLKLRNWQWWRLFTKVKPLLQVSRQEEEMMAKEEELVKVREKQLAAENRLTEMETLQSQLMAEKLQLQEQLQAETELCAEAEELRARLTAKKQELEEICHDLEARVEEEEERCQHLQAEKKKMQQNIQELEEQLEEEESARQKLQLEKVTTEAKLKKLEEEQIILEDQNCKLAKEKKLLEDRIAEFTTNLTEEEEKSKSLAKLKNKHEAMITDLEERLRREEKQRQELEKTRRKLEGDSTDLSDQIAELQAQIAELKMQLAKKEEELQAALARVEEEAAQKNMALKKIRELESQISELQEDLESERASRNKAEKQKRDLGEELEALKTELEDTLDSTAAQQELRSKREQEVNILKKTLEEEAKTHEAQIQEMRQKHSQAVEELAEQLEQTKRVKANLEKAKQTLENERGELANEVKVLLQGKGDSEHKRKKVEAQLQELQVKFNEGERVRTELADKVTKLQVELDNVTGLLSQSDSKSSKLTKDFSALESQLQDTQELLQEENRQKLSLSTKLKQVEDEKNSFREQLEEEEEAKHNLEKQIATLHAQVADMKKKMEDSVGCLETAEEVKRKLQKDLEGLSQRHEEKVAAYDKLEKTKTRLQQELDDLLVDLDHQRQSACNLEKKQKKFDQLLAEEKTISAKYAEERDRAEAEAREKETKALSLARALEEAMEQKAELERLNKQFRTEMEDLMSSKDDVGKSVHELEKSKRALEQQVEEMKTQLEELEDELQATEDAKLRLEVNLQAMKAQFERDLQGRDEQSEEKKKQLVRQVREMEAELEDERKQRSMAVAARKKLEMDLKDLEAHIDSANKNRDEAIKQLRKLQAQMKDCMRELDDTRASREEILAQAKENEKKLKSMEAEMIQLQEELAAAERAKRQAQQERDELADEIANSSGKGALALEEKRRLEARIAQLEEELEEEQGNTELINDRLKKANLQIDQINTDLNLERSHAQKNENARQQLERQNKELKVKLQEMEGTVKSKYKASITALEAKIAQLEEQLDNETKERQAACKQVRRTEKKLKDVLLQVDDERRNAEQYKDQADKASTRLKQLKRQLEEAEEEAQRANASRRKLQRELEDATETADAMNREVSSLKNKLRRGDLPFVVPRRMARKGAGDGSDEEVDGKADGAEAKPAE

HCT-116 [5] = experiment: Binding affinity to actin in human HCT116 cell lysates at 0.6 uM after 1 hr using coomassie blue staining by SDS-PAGE based pull down assay; assay type: cell-free; method in brief: as §1
[6] = molecular target: T1, Heat shock protein HSP90 (Homo sapiens); experiment: Binding affinity to HSP90 in human HCT116 cell lysates at 0.6 uM after 1 hr by Western blot based pull down assay; assay type: protein assay; conditions: HCT-116; method in brief: as §1
[7] = molecular target: T1, Heat shock protein HSP90 (Homo sapiens); experiment: Binding affinity to HSP90 in human HCT116 cell lysates at 0.6 uM after 1 hr using coomassie blue staining by SDS-PAGE based pull down assay; assay type: protein assay; conditions: HCT-116; method in brief: as §1
[8] = molecular target: Glyceraldehyde-3-phosphate dehydrogenase (Homo sapiens) (UniProt P04406); experiment: Binding affinity to glyceraldehyde-3-phosphate dehydrogenase in human HCT116 cell lysates at 0.6 uM after 1 hr using coomassie blue staining by SDS-PAGE based pull down assay; conditions: HCT-116; method in brief: as §1
Chain of Glyceraldehyde-3-phosphate dehydrogenase (Homo sapiens) (P04406 2-335 limits assumed): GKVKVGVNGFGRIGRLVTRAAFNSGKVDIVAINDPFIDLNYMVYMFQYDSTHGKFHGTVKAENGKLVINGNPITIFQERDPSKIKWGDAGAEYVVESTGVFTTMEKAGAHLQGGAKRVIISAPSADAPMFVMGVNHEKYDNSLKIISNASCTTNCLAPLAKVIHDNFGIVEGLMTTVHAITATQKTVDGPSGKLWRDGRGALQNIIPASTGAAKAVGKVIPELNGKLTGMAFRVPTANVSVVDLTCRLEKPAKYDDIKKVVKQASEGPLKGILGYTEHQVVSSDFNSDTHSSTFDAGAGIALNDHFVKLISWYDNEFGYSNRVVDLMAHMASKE

[9] = Inhibition of binding of recombinant HSP90 to his-tagged Akt up to 10 uM by Western blotting analysis
HCT-116 [10] = experiment: Induction of apoptosis in human HCT116 cells assessed as PARP cleavage after 24 hrs by Western blotting analysis; assay type: functional, cell-based
Method in brief: (§2)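 HCT116 cells treated 24 hrs with compound at 0–50 µM; cell lysates analyzed by Western blot for full-length PARP (~113 kDa) and cleaved fragments, full-length PARP quantified relative to untreated cells.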

HCT-116 [11] = experiment: Induction of apoptosis in human HCT116 cells assessed as PARP cleavage at 50 uM after 24 hrs by Western blotting analysis; assay type: functional; method in brief: as §2
[12] = Inhibition of binding of recombinant HSP90 to his-tagged HER2 up to 10 uM by Western blotting analysis

Row | Activity [1] | IC50 [2] [µM] | Activity (Myosin-9 (Homo sapiens)) | Activity [6] | Activity [7] | Activity [8] | inhibition [9] | inhibition [12] | Compound | Activity [3] | Activity (HCT-116 [4]) | Activity (HCT-116 [5]) | Activity (HCT-116 [10]) | Activity (HCT-116 [11]) [%]
1 | Active | 1.9 |  |  |  |  |  |  | CC(C)C[C@@H]1NC(=O)[C@H](C(C)C)N(C)C(=O)[C@@H](CC(C)C)NC(=O)[C@@H](Cc2ccccc2)NC(=O)[C@@H]([C@H](OCc2ccccc2)c2ccccc2)NC1=O (cyclo(L[X1][dF][dL][NMeV])) |  |  |  |  | 
2 |  |  | Active | Active | Active | Active |  |  | CC(C)C[C@@H]1NC(=O)[C@H](CCCCNC(=O)CCOCCOCCOCCOCCNC(=O)CCCC[C@@H]2SC[C@@H]3NC(=O)N[C@@H]32)NC(=O)[C@@H](CCCCNC(=O)OCc2ccccc2Cl)NC(=O)[C@@H](Cc2ccccc2)N(C)C(=O)[C@H](Cc2ccccc2)NC1=O | Active | Active | Active |  | 
3 | Active | 6.2 |  |  |  |  | inactive | inactive | CC(C)C[C@@H]1NC(=O)[C@H](C(C)C)NC(=O)[C@@H](CCCCNC(=O)OCc2ccccc2Cl)NC(=O)[C@@H](Cc2ccccc2)N(C)C(=O)[C@H](Cc2ccccc2)NC1=O |  |  |  | Dose-dependent effect | 48
4 |  |  | inactive | inactive | inactive | inactive |  |  | CC(C)[C@@H]1NC(=O)[C@@H](CCCCNC(=O)OCc2ccccc2Cl)NC(=O)[C@@H](Cc2ccccc2)N(C)C(=O)[C@H](Cc2ccccc2)NC(=O)[C@H](CCCCNC(=O)CCOCCOCCOCCOCCNC(=O)CCCC[C@@H]2SC[C@@H]3NC(=O)N[C@@H]32)NC1=O |  | inactive | inactive |  | 
